In ChEMBL document CHEMBL1806448, “Optimization of a pyrazole hit from FBDD into a novel series of indazoles as ketohexokinase inhibitors” (Bioorg Med Chem Lett, 2011):

Legend:
[1] = target: T1, Ketohexokinase (Homo sapiens, UniProt P50053); test: Inhibition of KHK-mediated conversion of D-fructose to fructose-1-phosphate after 60 mins by high throughput mass spectrometry analysis
T1 sequence (P50053 whole entry): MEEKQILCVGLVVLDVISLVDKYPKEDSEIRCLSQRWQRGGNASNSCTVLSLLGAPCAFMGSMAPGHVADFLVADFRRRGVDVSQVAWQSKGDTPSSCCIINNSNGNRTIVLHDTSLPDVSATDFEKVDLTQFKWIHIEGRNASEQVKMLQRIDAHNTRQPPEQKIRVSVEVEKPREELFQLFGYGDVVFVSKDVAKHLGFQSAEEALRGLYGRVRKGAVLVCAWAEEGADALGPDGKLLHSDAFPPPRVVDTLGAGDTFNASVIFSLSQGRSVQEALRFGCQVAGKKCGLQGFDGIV
Procedure, shortened: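 KHK enzyme assay at 25 °C with 200 µM fructose, 100 µM ATP and 2 nM KHK under steady-state conditions for 60 min. Fructose-1-P product read out by high-throughput mass spectrometry (RapidFire). 12-point dose–response curve used to derive IC50. 384-well format.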

[2] = Metabolic stability in rat liver microsomes assessed as compound remaining after 10 mins; assay type: ADME, Microsome; conditions: read-out: Stability
[3] = Inhibition of sodium channel at 10 uM
[4] = Bioavailability in rat at 10 mg/kg, po after 24 hrs; conditions: in vivo
[5] = Clearance in rat at 2 mg/kg, iv after 24 hrs; assay type: ADME, organism-based; set-up: dose 2 mg/kg, route intravenous; conditions: in vivo
Procedure, shortened: (§1)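 Rat pharmacokinetics over 24 h. Oral dose 10 mg/kg and iv dose 2 mg/kg.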

[6] = Volume of distribution at steady state in rat at 2 mg/kg, iv after 24 hrs; assay type: ADME, organism-based; set-up: dose 2 mg/kg, route intravenous; conditions: in vivo, read-out: Vdss; procedure, shortened: as §1
[7] = Cmax in rat at 10 mg/kg, po after 24 hrs; assay type: ADME, organism-based; set-up: dose 10 mg/kg, route oral; conditions: in vivo; procedure, shortened: as §1
[8] = Half life in rat at 10 mg/kg, po after 24 hrs; assay type: ADME, organism-based; set-up: dose 10 mg/kg, route oral; conditions: in vivo; procedure, shortened: as §1
[9] = test system: Rattus norvegicus; test: AUClast in rat at 10 mg/kg, po after 24 hrs; assay type: ADME, organism-based, Plasma; set-up: time < 24 hr, dose 10 mg/kg, route oral; conditions: in vivo; procedure, shortened: as §1

Row | SMILES | IC50 [1] [nM] | further results
1 | CSc1nn(-c2ccccc2)c2cc(NC(=O)CC3CCNCC3)ccc12 | 680 | 
2 | CSc1nn(-c2ccc(F)cc2)c2cc(C3=CCNCC3)ccc12 | 23 | remaining at 10 min [2]: 105%
3 | CSc1nn(-c2ccccc2)c2cc(-c3ccncc3)ccc12 | > 10000 | 
4 | CCc1nc(-c2ccccc2)n2cc(N3CCNCC3)ccc12 | > 20000 | 
5 | CSc1nn(-c2ccc([N+](=O)[O-])cc2)c2cc(C3=CCNCC3)ccc12 | 480 | 
6 | CSc1nn(-c2ccccc2)c2c(C3=CCNCC3)cccc12 | 11500 | 
7 | CSc1nn(-c2ccccc2)c2cc(C3=CCNCC3)ccc12 | 80 | remaining at 10 min [2]: 72%
8 | CCc1nn(-c2ccccc2)c2cc(N3CCN(C4CCNCC4)CC3)ccc12 |  | inhibition [3]: 61%
9 | CSc1nn(-c2ccccc2)c2cc(N3CCN(C4CCNCC4)CC3)ccc12 | 670 | 
10 | CCc1nn(-c2ccccc2)c2cc(N3CCN(C4CCNC4)CC3)ccc12 (configuration not stated) | 920 | bioavailability [4]: 72.4%; clearance [5]: 21.2 mL/min/kg; Vd [6]: 13.9 L/kg; Cmax [7]: 399 ng/mL; half-life [8]: 19.6 h; AUClast [9]: 4890 ng·h/mL
11 | CSc1nn(-c2cccc(C)c2)c2cc(C3=CCNCC3)ccc12 | 34 | 
12 | CSc1nn(-c2ccccc2)c2cc(C3CCNCC3)ccc12 | 330 | 
13 | CSc1nn(-c2cccc(F)c2)c2cc(C3=CCNCC3)ccc12 | 42 | remaining at 10 min [2]: 96%
14 | CCc1nn(-c2ccccc2)c2cc(N3CC4CNCC4C3)ccc12 (configuration not stated) |  | bioavailability [4]: 98.8%; clearance [5]: 28.9 mL/min/kg; Vd [6]: 7.81 L/kg; Cmax [7]: 619 ng/mL; half-life [8]: 3.41 h; AUClast [9]: 5680 ng·h/mL
15 | COc1ccc(-n2nc(SC)c3ccc(C4=CCNCC4)cc32)cc1 | 87 | 
16 | CSc1nn(-c2ccccc2)c2c(OC3CCNCC3)cccc12 | 1680 | 
17 | CSc1nn(-c2ccccc2)c2c(OCC3CCNCC3)cccc12 | 240 | 
18 | Cn1nc(-c2ccccc2)c2cc(N3CCNCC3)ccc21 | 1280 | 
